Data: ChEMBL document CHEMBL1799966, “Synthesis and anticancer activity of oxindole derived imidazo[1,5-a]pyrazines” (Eur J Med Chem, 2011)
Active and inactive are the calls of the source. No cut-off for these calls is given here.

Assays:
[1] = tested on: HT-29; experiment: Cytotoxicity against human HT-29 cells; format: functional
In short: (§1)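 NCI 60-cell panel second-stage testing by NCI standard procedures. Compound was dissolved in DMSO and tested at five 10-fold dilutions: 10^-4, 10^-5, 10^-6, 10^-7 and 10^-8 M.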

[2] = tested on: A549; experiment: Induction of cell cycle arrest in human A549 cells assessed as accumulation at sub G1 phase at 6.5 uM after 48 hrs by propidium iodide staining-based FACS analysis (reference value: 1.02 %); format: functional
In short: (§2)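 A549 cells (1 × 10^6) in six-well plates received 6.5 µM (final) for 24 h or 48 h. Floating and adherent cells were fixed in 70% ethanol, washed in PBS, then stained for 20 min with 50 µg/mL propidium iodide in hypotonic citrate/Triton X-100 buffer with DNase-free RNase A. Cells were analysed by FACS.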

[3] = tested on: A549; experiment: Induction of cell cycle arrest in human A549 cells assessed as accumulation at G0/G1 phase at 6.5 uM after 24 hrs by propidium iodide staining-based FACS analysis (reference value: 56.26 %); format: functional; in short: as §2
[4] = tested on: SR; experiment: Cytotoxicity against human SR cells; format: functional
In short: (§3)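 NCI 60-cell-line panel protocol. Primary screen used a single 10^-5 M concentration with 48 h incubation, and percent growth was read against untreated cells by sulforhodamine B protein staining. The five-dose follow-up used a DMSO solution at five 10-fold dilutions from 10^-4 to 10^-8 M.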

[5] = tested on: NCI/ADR-RES; experiment: Cytotoxicity against human NCI/ADR-RES cells; format: functional; in short: as §1
[6] = tested on: A549; experiment: Induction of cell cycle arrest in human A549 cells assessed as accumulation at G2/M phase at 6.5 uM after 48 hrs by propidium iodide staining-based FACS analysis (reference value: 20.92 %); format: functional; in short: as §2
[7] = tested on: SF-539; experiment: Cytotoxicity against human SF539 cells; format: functional; in short: as §1
[8] = tested on: UO-31; experiment: Cytotoxicity against human UO31 cells; format: functional; in short: as §3
[9] = tested on: HCT-15; experiment: Cytotoxicity against human HCT15 cells; format: functional; in short: as §1
[10] = tested on: MDA-MB-468; experiment: Cytotoxicity against human MDA-MB-468 cells; format: functional; in short: as §1
[11] = tested on: SF-268; experiment: Cytotoxicity against human SF268 cells; format: functional; in short: as §1
[12] = tested on: A549; experiment: Induction of apoptosis in human A549 cells assessed as pre-necrotic cells at 6.5 uM after 24 hrs using Annexin V-FITC and PI staining by flow cytometry (reference value: 0.5 %); format: functional
[13] = tested on: MDA-MB-435; experiment: Cytotoxicity against human MDA-MB-435 cells; format: functional; in short: as §1
[14] = tested on: SF-295; experiment: Cytotoxicity against human SF295 cells; format: functional; in short: as §1
[15] = tested on: NCI-H522; experiment: Cytotoxicity against human NCI-H522 cells; format: functional; in short: as §1
[16] = tested on: A498; experiment: Cytotoxicity against human A498 cells; format: functional; in short: as §1
[17] = tested on: NCI-H226; experiment: Cytotoxicity against human NCI-H226 cells; format: functional; in short: as §1
[18] = tested on: A549; experiment: Induction of apoptosis in human A549 cells assessed as viable cells at 6.5 uM after 48 hrs using Annexin V-FITC and PI staining by flow cytometry (reference value: 11.1 %); format: functional; conditions: A549, 48 h, read-out: Activity
[19] = tested on: IGROV-1; experiment: Cytotoxicity against human IGROV1 cells; format: functional; in short: as §1
[20] = tested on: PC-3; experiment: Cytotoxicity against human PC3 cells; format: functional; in short: as §1
[21] = tested on: NCI-H460; experiment: Cytotoxicity against human NCI-H460 cells; format: functional; in short: as §1
[22] = tested on: SK-MEL-2; experiment: Cytotoxicity against human SK-MEL-2 cells; format: functional; in short: as §1
[23] = tested on: A549; experiment: Induction of apoptosis in human A549 cells assessed as apoptotic cells at 6.5 uM after 48 hrs using Annexin V-FITC and PI staining by flow cytometry (reference value: 2.6 %); format: functional
[24] = tested on: OVCAR-4; experiment: Cytotoxicity against human OVCAR4 cells; format: functional; in short: as §1
[25] = tested on: OVCAR-8; experiment: Cytotoxicity against human OVCAR8 cells; format: functional; in short: as §1
[26] = tested on: A549; experiment: Induction of apoptosis in human A549 cells assessed as cytoplasmic condensation at 6.5 uM after 24 to 48 hrs by Hoechst 33342 staining; format: functional, cell-based
In short: (§4)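 A549 cells were grown 24 h on coverslips at 10,000 cells, then exposed to 6.5 µM for 24 h and 48 h, with 0.001% DMSO vehicle controls. Hoechst 33342 (0.5 µg/mL) with 4% paraformaldehyde was applied for 30 min at 37 °C. Random fields were examined by fluorescence microscopy, scoring relative fluorescence and nuclear fragmentation.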

[27] = tested on: A549; experiment: Induction of apoptosis in human A549 cells assessed as nuclear fragmentation at 6.5 uM after 24 to 48 hrs by Hoechst 33342 staining; format: functional, cell-based; in short: as §4
[28] = tested on: A549; experiment: Induction of apoptosis in human A549 cells assessed as viable cells at 6.5 uM after 24 hrs using Annexin V-FITC and PI staining by flow cytometry (reference value: 11.1 %); format: functional; conditions: A549, 24 h, read-out: Activity
[29] = tested on: A549; experiment: Induction of apoptosis in human A549 cells assessed as late apoptotic cells at 6.5 uM after 48 hrs using Annexin V-FITC and PI staining by flow cytometry (reference value: 85.7 %); format: functional
[30] = tested on: HCT-116; experiment: Cytotoxicity against human HCT116 cells; format: functional; in short: as §1
[31] = tested on: A549; experiment: Induction of cell cycle arrest in human A549 cells assessed as accumulation at S phase at 6.5 uM after 48 hrs by propidium iodide staining-based FACS analysis (reference value: 19.21 %); format: functional; in short: as §2
[32] = tested on: A549; experiment: Induction of cell cycle arrest in human A549 cells assessed as accumulation at G0/G1 phase at 6.5 uM after 48 hrs by propidium iodide staining-based FACS analysis (reference value: 56.26 %); format: functional; in short: as §2
[33] = tested on: BT-549; experiment: Cytotoxicity against human BT549 cells; format: functional; in short: as §1
[34] = tested on: A549; experiment: Induction of apoptosis in human A549 cells assessed as apoptotic bodies formation at 6.5 uM after 24 to 48 hrs by Hoechst 33342 staining; format: functional, cell-based; in short: as §4
[35] = tested on: A549; experiment: Induction of apoptosis in human A549 cells assessed as pre-necrotic cells at 6.5 uM after 48 hrs using Annexin V-FITC and PI staining by flow cytometry (reference value: 0.5 %); format: functional
[36] = tested on: A549; experiment: Induction of apoptosis in human A549 cells assessed as intraneucleosomal DNA fragmentation at 6.5 uM after 24 to 48 hrs by agarose gel electrophoresis technique; format: functional, cell-based
In short: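 After 24 h and 48 h at 6.5 µM, A549 cells were pelleted, washed in PBS and lysed. The supernatant was treated with SDS and RNase A for 2 h at 56 °C, then proteinase K. DNA was precipitated with ammonium acetate and ice-cold ethanol at −80 °C for 1 h, washed in 80% ethanol, dissolved in TE, and run on 2% agarose gel.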

[37] = tested on: A549; experiment: Induction of apoptosis in human A549 cells assessed as apoptotic cells at 6.5 uM after 24 hrs using Annexin V-FITC and PI staining by flow cytometry (reference value: 2.6 %); format: functional
[38] = tested on: SK-OV-3; experiment: Cytotoxicity against human SKOV3 cells; format: functional; in short: as §3
[39] = tested on: NCI-H322M; experiment: Cytotoxicity against human NCI-H322M cells; format: functional; in short: as §1
[40] = tested on: A549; experiment: Cytotoxicity against human A549 cells; format: functional
[41] = tested on: OVCAR-3; experiment: Cytotoxicity against human OVCAR3 cells; format: functional; in short: as §1
[42] = tested on: ACHN; experiment: Cytotoxicity against human ACHN cells; format: functional; in short: as §1
[43] = tested on: KM12; experiment: Cytotoxicity against human KM12 cells; format: functional; in short: as §1
[44] = tested on: OVCAR-5; experiment: Cytotoxicity against human OVCAR5 cells; format: functional; in short: as §1

`O=C1Nc2ccccc2/C1=C\c1nc(-c2ccccc2F)n2ccccc12` gave a GI50 [1] of 3.5 µM, an Activity [2] of 6.56% and an Activity [3] of 66.2%. For the same compound, the GI50 [4] was 11 µM, the GI50 [5] was 3.36 µM and the Activity [6] was 10.12%. For the same compound, the GI50 [7] was 3.1 µM, the GI50 [8] was 2.12 µM and the GI50 [9] was 13 µM. For the same compound, the GI50 [10] was 1.54 µM, the GI50 [11] was 4.65 µM and the Activity [12] was 0.1%. The GI50 [13] was 3.95 µM, the GI50 [14] was 3.65 µM and the GI50 [15] was 2.18 µM. For the same compound, the GI50 [16] was 2.81 µM, the GI50 [17] was 4.78 µM and the viability at 6.5 µM [18] was 8.3%. For the same compound, the GI50 [19] was 2.04 µM, the GI50 [20] was 6.81 µM and the GI50 [21] was 2.17 µM. The GI50 [22] was 6.81 µM, the Activity [23] was 87.4% and the GI50 [24] was 1.81 µM. For the same compound, the GI50 [25] was 2.49 µM, the Activity [26] was “Active” and the Activity [27] was “Active”. For the same compound, the viability at 6.5 µM [28] was 31.2%, the Activity [29] was 3.4% and the GI50 [30] was 1.97 µM. It also gave an Activity [31] of 5.74%, an Activity [32] of 75.85% and a GI50 [33] of 3.36 µM. The Activity [34] was “Active”, the Activity [35] was 0.9% and the Activity [36] was “Active”. For the same compound, the Activity [37] was 61.5%, the GI50 [38] was 3.46 µM and the GI50 [39] was 4.16 µM. For the same compound, the GI50 [40] was 3.46 µM, the GI50 [41] was 1.9 µM and the GI50 [42] was 3.3 µM. The GI50 [43] was 3.49 µM and the GI50 [44] was 1.8 µM.
